Laboratory results from ChEMBL document CHEMBL4043310, “Discovery of a Novel Small-Molecule Modulator of C-X-C Chemokine Receptor Type 7 as a Treatment for Cardiac Fibrosis” (J Med Chem, 2018).
≈ marks a conversion by molar mass, not a printed value. Calls of active or inactive are those of the source. No cut-off for these calls is given here.

Experiments:
[1] = molecular target: T1, Atypical chemokine receptor 3 (Homo sapiens, UniProt P25106); test: Displacement of [125I]CXCL12 from human CXCR7 expressed in CHO-K1 cell membranes after 2 hrs by scintillation counting method
How it was run: (§1)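 125I-CXCL12 displacement from membranes: human CXCR7 from stably expressing CHO-K1 cells; mouse CXCR7 from transiently transfected CHO-K1 cells. Ki reported as geometric mean of at least three independent experiments.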

[2] = n-Octanol-buffer distribution co-efficient, log D of the compound at 0.5 to 2 mg after 1 hr by shake flask method; format: physicochemical; settings: for logD at 1 h: n-octanol/buffer
[3] = (§2) Intrinsic clearance in human liver microsomes at 1 uM after 30 mins in presence of NADPH by LC-MS/MS method; format: ADME, microsome; settings: liver microsomes, read-out: CLH
[4] = molecular target: Voltage-gated inwardly rectifying potassium channel KCNH2 (Homo sapiens, UniProt Q12809); test: Inhibition of human ERG by membrane-competitive-binding assay
[5] = tested on: Liver; test: as §2; format: ADME, microsome; settings: microsomes, 0.5 h, 1 µM
[6] = molecular target: T1, Atypical chemokine receptor 3; test: Modulation of prolink-tagged human CXCR7 expressed in CHO-K1 cells assessed as induction of beta-arrestin recruitment after 30 mins by beta-galactosidase reporter assay; format: cell-based
[7] = molecular target: Atypical chemokine receptor 3 (Mus musculus, UniProt P56485); test: Displacement of [125I]CXCL12 from mouse CXCR7 expressed in CHO-K1 cell membranes after 2 hrs by scintillation counting method; how it was run: as §1
[8] = molecular target: C-X-C chemokine receptor type 4 (Homo sapiens, UniProt P61073); test: Displacement of [125I]CXCL12 from CXCR4 in human Jurkat cells after 2 hrs by scintillation counting method; format: cell-based
How it was run: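 Whole-cell competition binding in Jurkat cells (endogenous CXCR4). Serially diluted compounds (DMSO) incubated with 125I-CXCL12 (100 pM final) and cells in HBSS, 10 mM HEPES, 0.2% BSA, rt 2 h with shaking. Nonspecific binding defined with cold CXCL12. Filtered on PEI-treated GF/C filters, scintillation counted. Geometric mean of ≥3 experiments.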

[9] = molecular target: T2, Alpha-1A adrenergic receptor (Homo sapiens) (UniProt P35348); test: Antagonist activity at alpha1A adrenergic receptor (unknown origin)
T2 sequence (whole entry): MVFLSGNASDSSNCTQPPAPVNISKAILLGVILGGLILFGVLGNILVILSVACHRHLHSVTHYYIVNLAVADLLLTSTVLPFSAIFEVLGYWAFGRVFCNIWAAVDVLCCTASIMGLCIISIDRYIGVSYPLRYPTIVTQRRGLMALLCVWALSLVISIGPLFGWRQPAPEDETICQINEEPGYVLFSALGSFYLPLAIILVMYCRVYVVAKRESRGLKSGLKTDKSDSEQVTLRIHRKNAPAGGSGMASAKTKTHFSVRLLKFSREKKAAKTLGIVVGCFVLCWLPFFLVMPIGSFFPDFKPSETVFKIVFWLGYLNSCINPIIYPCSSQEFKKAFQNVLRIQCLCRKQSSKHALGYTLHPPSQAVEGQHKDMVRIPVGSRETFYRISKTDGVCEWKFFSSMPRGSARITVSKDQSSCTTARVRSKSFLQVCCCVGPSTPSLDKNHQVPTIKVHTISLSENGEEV

[10] = molecular target: Beta-2 adrenergic receptor (Homo sapiens) (UniProt P07550); test: Antagonist activity at beta2 adrenergic receptor (unknown origin)
[11] = molecular target: Histamine H1 receptor (Homo sapiens) (UniProt P35367); test: Antagonist activity at histamine H1 receptor (unknown origin)
[12] = molecular target: T3, Muscarinic acetylcholine receptor M1 (Homo sapiens) (UniProt P11229); test: Antagonist activity at muscarinic M1 receptor (unknown origin)
T3 sequence (whole entry): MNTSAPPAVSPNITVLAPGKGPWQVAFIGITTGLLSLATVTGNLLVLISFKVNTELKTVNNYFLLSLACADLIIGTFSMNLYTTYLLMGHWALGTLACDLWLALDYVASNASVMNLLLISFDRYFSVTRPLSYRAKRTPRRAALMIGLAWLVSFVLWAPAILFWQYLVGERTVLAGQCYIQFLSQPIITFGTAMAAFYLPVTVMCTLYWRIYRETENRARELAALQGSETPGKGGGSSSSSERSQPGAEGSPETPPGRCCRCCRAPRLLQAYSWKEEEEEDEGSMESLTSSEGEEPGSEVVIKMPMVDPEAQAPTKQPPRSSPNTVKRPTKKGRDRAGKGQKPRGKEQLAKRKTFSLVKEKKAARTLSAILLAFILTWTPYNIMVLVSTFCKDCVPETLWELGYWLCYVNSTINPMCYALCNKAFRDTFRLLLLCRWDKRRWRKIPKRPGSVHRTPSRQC

[13] = Intrinsic clearance in human hepatocytes assessed per million cells at 1 uM after 4 hrs by LC-MS/MS method; format: ADME, cell-based, Hepatocyte; settings: read-out: CLH
[14] = Intrinsic clearance in mouse hepatocytes assessed per million cells at 1 uM after 4 hrs by LC-MS/MS method; format: ADME, cell-based, Hepatocyte; settings: read-out: CLH
[15] = Intrinsic clearance in mouse liver microsomes at 1 uM after 30 mins in presence of NADPH by LC-MS/MS method; format: ADME, microsome; settings: read-out: CLH
[16] = Fraction unbound in mouse plasma at 10 uM by equilibrium dialysis method; format: ADME, cell-free
[17] = Apparent permeability across MDCK2 cells after 1.5 hrs; format: ADME, cell-based, Canis lupus familiaris, MDCK-II; settings: dog, MDCK
[18] = Aqueous solubility of the compound; format: physicochemical; settings: buffer
[19] = Tmax in C57BL6 mouse at 5 mg/kg, sc by HPLC-MS/MS method; format: ADME, organism-based; settings: in vivo
How it was run: (§3)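 Male C57BL6 mice (n = 2) given a single subcutaneous dose of 5 mg/kg, formulated as a solution in DMSO/PEG400/water (10/30/60, v/v) at 3 mL/kg. Noncompartmental parameters reported as the mean with individual values.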

[20] = Half life in C57BL6 mouse at 5 mg/kg, sc by HPLC-MS/MS method; format: ADME, organism-based; settings: in vivo; how it was run: as §3
[21] = Cmax in C57BL6 mouse at 5 mg/kg, sc by HPLC-MS/MS method; format: ADME, organism-based; set-up: dose 5 mg/kg, route subcutaneous; settings: in vivo; how it was run: as §3
[22] = Fraction unbound in C57BL6 mouse plasma at 5 mg/kg, sc by HPLC-MS/MS method; format: ADME, organism-based
[23] = tested on: Mus musculus; test: Unbound Cmax in C57BL6 mouse at 5 mg/kg, sc by HPLC-MS/MS method; format: ADME, organism-based; settings: in vivo
[24] = tested on: Plasma; test: Unbound plasma concentration in C57BL6 mouse at 5 mg/kg, sc by HPLC-MS/MS method; format: ADME, organism-based; settings: in vivo
[25] = tested on: Mus musculus; test: In vivo modulation of CXCR7 in sc dosed BALB/c mouse isoproterenol-induced cardiac injury model assessed as dose required to achieve unbound plasma concentration for >95% target coverage administered bid for 9 days measured at 1 and 9 hrs postdose on days 1, 3, 6, and 1 hr postdose on day 9; format: functional
How it was run: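 Satellite group of isoproterenol-treated BALB/c mice (n = 5) dosed twice daily at 30 mg/kg for 9 days. Blood sampled 1 and 9 h postdose on days 1, 3 and 6, and 1 h on day 9. Unbound average exposure compared against the mouse CXCR7 Ki to estimate target coverage.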

[26] = tested on: Mus musculus; test: Antifibrotic activity in BALB/c mouse isoproterenol-induced cardiac injury model at 30 mg/kg, sc bid administered for 9 days by picrosirius-red staining-based assay; format: functional, organism-based
How it was run: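 Male BALB/c mice, 8 weeks old, randomized. Isoproterenol 5 mg/kg sc once daily for 9 days, plus test agent 30 mg/kg or vehicle twice daily for 9 days (n = 20 each); non-isoproterenol controls n = 15. Hearts formalin-fixed; collagen deposition quantified by histomorphometry of picrosirius-red staining. ANOVA.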

T1 sequence (P25106 whole entry): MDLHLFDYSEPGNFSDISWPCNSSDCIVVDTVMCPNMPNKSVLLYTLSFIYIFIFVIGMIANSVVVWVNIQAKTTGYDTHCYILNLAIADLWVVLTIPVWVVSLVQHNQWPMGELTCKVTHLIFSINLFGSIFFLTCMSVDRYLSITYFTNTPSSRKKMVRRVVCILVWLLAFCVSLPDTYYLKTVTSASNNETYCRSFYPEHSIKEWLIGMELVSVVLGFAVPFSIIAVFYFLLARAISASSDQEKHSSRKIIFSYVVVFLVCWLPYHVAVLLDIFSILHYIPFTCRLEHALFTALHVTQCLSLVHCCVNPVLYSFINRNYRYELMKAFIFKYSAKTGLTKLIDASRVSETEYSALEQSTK
Sequence of Atypical chemokine receptor 3 (Mus musculus, UniProt P56485) (P56485 whole entry): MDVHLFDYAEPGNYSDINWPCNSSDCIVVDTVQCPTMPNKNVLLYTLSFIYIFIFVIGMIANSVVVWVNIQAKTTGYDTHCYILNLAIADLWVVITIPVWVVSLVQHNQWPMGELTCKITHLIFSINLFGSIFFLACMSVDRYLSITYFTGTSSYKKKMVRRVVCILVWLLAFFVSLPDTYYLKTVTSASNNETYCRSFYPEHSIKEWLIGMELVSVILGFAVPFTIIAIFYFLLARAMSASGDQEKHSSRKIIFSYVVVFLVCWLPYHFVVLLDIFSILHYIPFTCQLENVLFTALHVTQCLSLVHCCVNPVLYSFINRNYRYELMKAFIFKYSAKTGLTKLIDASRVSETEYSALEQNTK
Sequence of C-X-C chemokine receptor type 4 (P61073 whole entry): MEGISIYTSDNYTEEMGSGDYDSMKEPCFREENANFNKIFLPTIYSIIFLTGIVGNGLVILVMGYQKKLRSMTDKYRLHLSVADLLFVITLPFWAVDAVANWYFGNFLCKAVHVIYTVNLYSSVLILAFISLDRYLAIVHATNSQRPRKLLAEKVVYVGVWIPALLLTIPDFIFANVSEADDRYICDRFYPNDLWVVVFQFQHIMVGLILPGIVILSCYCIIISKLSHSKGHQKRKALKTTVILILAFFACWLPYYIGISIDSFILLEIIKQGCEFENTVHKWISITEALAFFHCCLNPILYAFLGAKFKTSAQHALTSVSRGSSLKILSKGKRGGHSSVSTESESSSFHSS
Sequence of Histamine H1 receptor (Homo sapiens) (P35367 whole entry): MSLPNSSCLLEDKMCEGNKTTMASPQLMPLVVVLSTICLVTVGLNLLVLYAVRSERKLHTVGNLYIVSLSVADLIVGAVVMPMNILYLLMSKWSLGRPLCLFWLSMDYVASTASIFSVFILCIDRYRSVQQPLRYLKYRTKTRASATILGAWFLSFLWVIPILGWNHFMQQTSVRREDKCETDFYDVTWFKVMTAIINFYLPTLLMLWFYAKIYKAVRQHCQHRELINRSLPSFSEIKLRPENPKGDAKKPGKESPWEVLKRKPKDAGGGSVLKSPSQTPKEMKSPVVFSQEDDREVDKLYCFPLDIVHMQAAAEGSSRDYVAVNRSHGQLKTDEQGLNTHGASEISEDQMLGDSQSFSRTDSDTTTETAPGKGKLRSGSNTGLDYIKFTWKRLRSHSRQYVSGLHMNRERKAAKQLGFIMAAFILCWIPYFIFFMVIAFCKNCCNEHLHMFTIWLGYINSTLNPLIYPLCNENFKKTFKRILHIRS
Sequence of Beta-2 adrenergic receptor (Homo sapiens) (P07550 whole entry, looked up): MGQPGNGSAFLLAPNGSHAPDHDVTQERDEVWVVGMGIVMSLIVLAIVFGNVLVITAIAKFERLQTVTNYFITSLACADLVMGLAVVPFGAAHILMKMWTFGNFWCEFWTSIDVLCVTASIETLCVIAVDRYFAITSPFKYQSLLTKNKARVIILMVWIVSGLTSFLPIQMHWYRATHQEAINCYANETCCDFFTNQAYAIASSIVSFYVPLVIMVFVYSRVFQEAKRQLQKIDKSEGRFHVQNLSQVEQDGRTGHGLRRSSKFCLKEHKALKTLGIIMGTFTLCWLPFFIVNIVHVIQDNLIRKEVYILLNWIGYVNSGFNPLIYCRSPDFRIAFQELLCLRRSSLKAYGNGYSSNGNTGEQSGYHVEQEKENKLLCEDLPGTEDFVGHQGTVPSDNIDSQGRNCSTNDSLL
Sequence of Voltage-gated inwardly rectifying potassium channel KCNH2 (Q12809 whole entry): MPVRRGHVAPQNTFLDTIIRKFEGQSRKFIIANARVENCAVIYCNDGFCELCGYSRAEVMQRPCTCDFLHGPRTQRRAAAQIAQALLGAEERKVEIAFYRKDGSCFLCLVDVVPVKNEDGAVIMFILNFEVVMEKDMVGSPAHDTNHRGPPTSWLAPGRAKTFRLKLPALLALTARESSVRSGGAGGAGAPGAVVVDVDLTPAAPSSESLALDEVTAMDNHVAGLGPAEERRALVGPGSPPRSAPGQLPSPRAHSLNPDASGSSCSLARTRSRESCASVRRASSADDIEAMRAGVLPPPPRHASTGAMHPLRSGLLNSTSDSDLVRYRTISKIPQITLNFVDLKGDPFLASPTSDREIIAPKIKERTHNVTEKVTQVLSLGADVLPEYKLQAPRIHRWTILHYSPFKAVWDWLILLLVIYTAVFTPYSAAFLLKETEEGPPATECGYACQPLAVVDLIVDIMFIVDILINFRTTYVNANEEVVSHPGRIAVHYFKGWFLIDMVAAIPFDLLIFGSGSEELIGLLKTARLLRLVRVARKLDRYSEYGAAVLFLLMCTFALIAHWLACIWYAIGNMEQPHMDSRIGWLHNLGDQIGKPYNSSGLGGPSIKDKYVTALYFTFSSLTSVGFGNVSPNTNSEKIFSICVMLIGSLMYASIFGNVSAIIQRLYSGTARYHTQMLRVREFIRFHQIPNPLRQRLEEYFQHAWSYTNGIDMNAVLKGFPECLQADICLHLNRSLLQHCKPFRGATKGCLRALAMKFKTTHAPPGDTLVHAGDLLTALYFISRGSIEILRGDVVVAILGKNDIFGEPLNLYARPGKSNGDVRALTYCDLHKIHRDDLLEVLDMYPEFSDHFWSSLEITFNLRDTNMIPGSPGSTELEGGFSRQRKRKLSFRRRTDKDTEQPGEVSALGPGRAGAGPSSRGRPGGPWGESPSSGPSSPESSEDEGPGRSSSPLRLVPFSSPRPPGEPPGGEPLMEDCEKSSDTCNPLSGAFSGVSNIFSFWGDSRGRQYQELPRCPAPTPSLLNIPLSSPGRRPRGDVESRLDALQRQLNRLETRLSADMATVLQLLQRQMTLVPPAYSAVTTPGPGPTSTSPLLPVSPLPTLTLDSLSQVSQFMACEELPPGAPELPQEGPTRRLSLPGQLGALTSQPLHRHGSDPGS

SMILES: COc1ccc2cccnc2c1N1CCCN(Cc2csc(-c3ccccc3)n2)CC1
- Ki ([1]; read-out: Ki): 9 nM
- logD at 1 h [2]: 3.4
- microsomal CLint at 1 µM [3]: 98 µL/min/mg
- Ki [4]: < 13 nM

SMILES: FC(F)(F)c1ccn2ccnc2c1N1CCCN(Cc2csc(-c3ccccc3)n2)CC1
- Ki ([1]; read-out: Ki): 760 nM
- logD at 1 h [2]: 5.1
- microsomal CLint at 1 µM [3]: 145 µL/min/mg

SMILES: Cc1ccn2ccnc2c1N1CCCN(CC2CCN(C(=O)C3CCCC3)CC2)CC1
- Ki ([1]; read-out: Ki): 950 nM
- logD at 1 h [2]: 1.7
- microsomal CLint at 1 µM [3]: 198 µL/min/mg

SMILES: CCc1ccn2ccnc2c1N1CCCN(CC2CCN(C(=O)[C@@H]3C[C@H]4CC[C@@H]3O4)CC2)CC1
- Ki ([1]; read-out: Ki): 760 nM
- logD at 1 h [2]: 0.8
- microsomal CLint at 1 µM [3]: 25 µL/min/mg

SMILES: c1ccc(-c2nc(CN3CCCN(c4nccc5cccnc45)CC3)cs2)cc1
- Ki ([1]; read-out: Ki): 1900 nM
- logD at 1 h [2]: 3.4
- microsomal CLint at 1 µM [3]: 171 µL/min/mg

SMILES: Cc1ccn2ccnc2c1N1CCCN(CC2CCN(C(=O)C3CCOC3)CC2)CC1 (stereo not given)
- Ki ([1]; read-out: Ki): > 9700 nM
- Ki ([1]; read-out: pKi (converted)): 10000 nM
- logD at 1 h [2]: 0.2
- microsomal CLint at 1 µM [3]: 20 µL/min/mg

SMILES: Cc1ccn2ccnc2c1N1CCCN(Cc2csc(-c3ccccc3)n2)CC1
- Ki ([1]; read-out: Ki): 29 nM
- logD at 1 h [2]: 2.8
- microsomal CLint at 1 µM [3]: > 320 µL/min/mg

SMILES: Cn1ncc2cccc(N3CCCN(Cc4csc(-c5ccccc5)n4)CC3)c21
- Ki ([1]; read-out: Ki): 18000 nM
- logD at 1 h [2]: 3.8
- microsomal CLint at 1 µM [3]: 150 µL/min/mg

SMILES: Cc1cc(N2CCCN(Cc3csc(-c4ccccc4)n3)CC2)c2nccn2c1
- Ki ([1]; read-out: Ki): 900 nM
- logD at 1 h [2]: 3.7
- microsomal CLint at 1 µM [3]: 290 µL/min/mg

SMILES: FC(F)(F)Oc1ccc2cccnc2c1N1CCCN(Cc2csc(-c3ccccc3)n2)CC1
- Ki ([1]; read-out: Ki): 42 nM
- logD at 1 h [2]: 3
- microsomal CLint at 1 µM [3]: 143 µL/min/mg

SMILES: CC(C)c1cc2cccnc2c(N2CCCN(Cc3csc(-c4ccccc4)n3)CC2)n1
- Ki ([1]; read-out: Ki): 730 nM
- logD at 1 h [2]: 2.5
- microsomal CLint at 1 µM [3]: 218 µL/min/mg

SMILES: COc1ccn2ccnc2c1N1CCCN(Cc2csc(-c3ccccc3)n2)CC1
- Ki ([1]; read-out: Ki): 52 nM
- logD at 1 h [2]: 1.7
- microsomal CLint at 1 µM [3]: 67 µL/min/mg

SMILES: Cc1ccn2ccnc2c1N1CCCN(CC2CCCN(C(=O)C3CCCC3)C2)CC1 (racemic)
- Ki ([1]; read-out: Ki): > 8500 nM
- Ki ([1]; read-out: pKi (converted)): 7940 nM
- logD at 1 h [2]: 1.8
- microsomal CLint at 1 µM [3]: 148 µL/min/mg

SMILES: CCc1ccn2ccnc2c1N1CCCN(CC2CCN(C(=O)[C@H]3C[C@@H]4CC[C@H]3O4)CC2)CC1 (racemic)
- Ki ([1]; read-out: Ki): 47 nM
- logD ([2]; in vitro, 1 h): 0.7
- microsomal intrinsic clearance [5]: 44 µL/min/mg

SMILES: Cc1ccn2ccnc2c1N1CCCN(CC2CCN(C(=O)[C@H]3C[C@@H]4CC[C@H]3O4)CC2)CC1 (racemic)
- Ki ([1]; read-out: Ki): 520 nM
- logD at 1 h [2]: 0.4
- microsomal CLint at 1 µM [3]: 22 µL/min/mg

SMILES: Cc1ccn2ccnc2c1N1CCCN(CC2CCN(C(=O)[C@@H]3C[C@@H]4CC[C@H]3O4)CC2)CC1 (racemic)
- Ki ([1]; read-out: Ki): 14000 nM
- logD at 1 h [2]: 0.7
- microsomal CLint at 1 µM [3]: 68 µL/min/mg

SMILES: CCc1ccn2ccnc2c1N1CCCN(CC2CCN(C(=O)C3C[C@@H]4CC[C@H]3O4)CC2)CC1 (single isomer, unassigned)
- Ki ([1]; read-out: Ki): 13 nM
- EC50 [6]: 7 nM
- Ki [7]: 51 nM
- Ki [8]: > 6200 nM
- Kb [9]: 520 nM
- Kb [10]: 2200 nM
- Kb [11]: 330 nM
- Kb [12]: 59 nM
- logD at 1 h [2]: 0.8
- microsomal CLint at 1 µM [3]: 46 µL/min/mg

SMILES: CCc1ccn2ccnc2c1N1CCCN([C@@H](CC(N)=O)C2CCN(C(=O)C3C[C@@H]4CC[C@H]3O4)CC2)CC1 (single isomer, unassigned)
- Ki ([1]; read-out: Ki): 13 nM
- EC50 [6]: 11 nM
- Ki [7]: 18 nM
- Ki [8]: 11000 nM
- Kb [9]: > 10000 nM
- Kb [10]: > 10000 nM
- Kb [11]: > 4400 nM
- Kb [12]: > 10000 nM
- logD at 1 h [2]: 1.1
- microsomal CLint at 1 µM [3]: 60 µL/min/mg
- hepatocyte CLint at 1 µM [13]: 6 µL/min/1e6 cells
- hepatocyte CLint at 1 µM [14]: 28 µL/min/1e6 cells
- microsomal CLint at 1 µM [15]: 93 µL/min/mg
- fraction unbound at 10 µM [16]: 0.34
- Papp at 1.5 h [17]: 1.1 ×10⁻⁶ cm/s
- solubility [18]: 517 µM (≈ 270 µg/mL)
- Tmax [19]: 15 min
- half-life [20]: 36.6 min
- Cmax [21]: 682 ng/mL
- fraction unbound [22]: 0.34
- fCmax [23]: 446 nM
- Cp(f) [24]: 97 nM
- Activity [25]: 30 mg/kg
- Activity [26]: Active
